# From ChEMBL document CHEMBL3580642, “Cytotoxic Bryostatin Derivatives from the South China Sea Bryozoan Bugula neritina” (J Nat Prod, 2015)
# pIC50: −log10 of the molar value. Active and inactive are the calls of the source. The rule behind the calls is not given here.
# Columns and labels:
# K562 [1] = experiment: Cytotoxicity against human K562 cells assessed as reduction in cell viability incubated for 72 hrs by MTT method; type: functional, cell-based; settings: K562, 72 h
# In short: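 Cells were grown in RPMI-1640 or DMEM with 10% FBS at 37 °C, humidified 5% CO2. Adherent cells attached for 12 h before dosing, and suspension cells were seeded at 1 × 10^5 cells/mL. […] MTT read-out used DMSO solubilisation and OD 490 nm. IC50 came from mean OD versus concentration curves.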
# U-937 [2] = experiment: Cytotoxicity against human U937 cells assessed as reduction in cell viability incubated for 72 hrs by MTT method; type: functional, cell-based; settings: U-937, 72 h
# HeLa [3] = experiment: Cytotoxicity against human HeLa cells assessed as reduction in cell viability at 20 ug/ml incubated for 72 hrs by MTT method; type: functional, cell-based
# In short: (§1)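 Cultures were kept in RPMI-1640 or DMEM with 10% FBS at 37 °C, 5% CO2. Adherent cells were dosed after 12 h attachment, and suspension cells were seeded at 1 × 10^5 cells/mL. Triplicate 72 h exposure was followed by MTT, DMSO solubilisation and OD 490 nm. Activity was scored at a concentration of 20 μg/mL.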
# SGC-7901 = experiment: Cytotoxicity against human SGC7901 cells assessed as reduction in cell viability at 20 ug/ml incubated for 72 hrs by MTT method; type: functional, cell-based; in short: as §1
# U-937 [4] = experiment: Cytotoxicity against human U937 cells assessed as reduction in cell viability at 20 ug/ml incubated for 72 hrs by MTT method; type: functional, cell-based; in short: as §1
# K562 [5] = experiment: Cytotoxicity against human K562 cells assessed as reduction in cell viability at 20 ug/ml incubated for 72 hrs by MTT method; type: functional, cell-based; in short: as §1
# [6] = Cytotoxicity against human SGC7901 cells assessed as reduction in cell viability incubated for 72 hrs by MTT method; settings: SGC-7901, 72 h
# HeLa [7] = experiment: Cytotoxicity against human HeLa cells assessed as reduction in cell viability incubated for 72 hrs by MTT method
Compound,pIC50 (K562 [1]),pIC50 (U-937 [2]),inhibition (HeLa [3]),inhibition (SGC-7901),inhibition (U-937 [4]),inhibition (K562 [5]),pIC50 [6],pIC50 (HeLa [7])
CCCC(=O)O[C@H]1/C(=C/C(=O)OC)C[C@H]2C[C@H]([C@@H](C)O)OC(=O)C[C@H](O)C[C@@H]3C[C@H](OC(=O)C(C)(C)C)C(C)(C)[C@](O)(C[C@@H]4C/C(=C/C(=O)OC)C[C@H](/C=C/[C@H](C)[C@]1(O)O2)O4)O3,5.00,5.11,inactive,inactive,–,–,–,–
CCCC(=O)O[C@H]1/C(=C/C(=O)OC)C[C@@H]2C[C@H]([C@@H](C)O)OC(=O)C[C@H](O)C[C@@H]3C[C@H](OC(=O)CC(C)C)C(C)(C)[C@](O)(C[C@@H]4C/C(=C/C(=O)OC)C[C@H](/C=C/C(C)(C)[C@]1(O)O2)O4)O3,–,–,inactive,inactive,inactive,inactive,–,–
CCCC(=O)O[C@H]1/C(=C/C(=O)OC)C[C@H]2C[C@H]([C@@H](C)O)OC(=O)C[C@H](O)C[C@@H]3C[C@H](OC(=O)C(C)(C)C)C(C)(C)[C@](OC)(C[C@@H]4C/C(=C/C(=O)OC)C[C@H](/C=C/C(C)(C)[C@]1(O)O2)O4)O3,–,–,inactive,inactive,inactive,inactive,–,–
COc1cccc2c1C(=O)c1c(O)c3c(c(O)c1C2=O)C[C@@](O)(C(=O)CO)C[C@@H]3O[C@H]1C[C@H](N)[C@H](O)[C@H](C)O1 [DOXORUBICIN],6.70,–,–,–,–,–,6.70,7.00
